pEC50, pIC50: −log10 of the molar value.
Tests used:
[1] = target: T1, Protein deacetylase HDAC6 (Homo sapiens, UniProt Q9UBN7); test: Inhibition of HDAC6 in […] cells assessed as increase in alpha-tubulin acetylation measured after 24 hrs by Western blot analysis; assay type: cell-based, Mus musculus
T1 sequence (Q9UBN7 whole entry): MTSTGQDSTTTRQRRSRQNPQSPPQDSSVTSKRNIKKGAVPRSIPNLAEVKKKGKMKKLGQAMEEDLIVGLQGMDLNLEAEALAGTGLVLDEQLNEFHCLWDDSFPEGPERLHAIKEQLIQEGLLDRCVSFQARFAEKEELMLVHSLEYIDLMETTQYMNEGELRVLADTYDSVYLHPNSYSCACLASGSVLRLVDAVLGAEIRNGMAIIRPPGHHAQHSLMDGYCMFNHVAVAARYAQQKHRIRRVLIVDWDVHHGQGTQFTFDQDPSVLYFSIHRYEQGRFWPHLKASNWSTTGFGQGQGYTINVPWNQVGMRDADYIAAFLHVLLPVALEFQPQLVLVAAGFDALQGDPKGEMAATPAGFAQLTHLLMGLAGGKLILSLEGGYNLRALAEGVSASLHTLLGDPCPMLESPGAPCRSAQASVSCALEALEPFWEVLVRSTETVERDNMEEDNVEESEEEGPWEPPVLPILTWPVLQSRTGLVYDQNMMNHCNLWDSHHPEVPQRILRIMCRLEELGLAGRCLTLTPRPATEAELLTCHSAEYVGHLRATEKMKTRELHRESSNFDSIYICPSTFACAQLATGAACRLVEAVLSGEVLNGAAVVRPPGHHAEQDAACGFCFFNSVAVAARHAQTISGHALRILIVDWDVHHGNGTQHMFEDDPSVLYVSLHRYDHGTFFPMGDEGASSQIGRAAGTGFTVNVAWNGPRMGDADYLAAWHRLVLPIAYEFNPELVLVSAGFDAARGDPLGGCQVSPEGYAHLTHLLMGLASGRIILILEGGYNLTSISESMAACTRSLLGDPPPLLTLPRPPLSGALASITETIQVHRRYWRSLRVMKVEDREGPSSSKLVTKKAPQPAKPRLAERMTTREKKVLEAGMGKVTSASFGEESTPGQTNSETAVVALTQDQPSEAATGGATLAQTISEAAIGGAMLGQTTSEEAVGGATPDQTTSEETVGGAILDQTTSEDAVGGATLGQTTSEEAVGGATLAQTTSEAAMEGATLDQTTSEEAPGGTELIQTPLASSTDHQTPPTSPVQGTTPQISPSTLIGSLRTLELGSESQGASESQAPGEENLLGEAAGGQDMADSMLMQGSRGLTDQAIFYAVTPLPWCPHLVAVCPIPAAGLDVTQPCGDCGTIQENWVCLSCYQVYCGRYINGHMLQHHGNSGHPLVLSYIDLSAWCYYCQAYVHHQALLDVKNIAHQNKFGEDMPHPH

[2] = Elimination rate constant in human liver microsomes at 1 uM preincubated for 3 mins followed by NADPH addition and measured up to 60 mins by LC-MS/MS analysis; assay type: ADME, Microsome; conditions: time <=63 min
How it was run: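 Mixed-gender human liver microsomes with test article at 1 µM final. Testosterone (5 µM) run separately as control. Mixture without cofactor equilibrated 3 min at 37 °C in a shaking water bath, then started with cofactor. Aliquots taken at 0, 10, 20, 30 and 60 min. CLint = k/P, where k is the elimination rate constant and P is the incubation protein concentration.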

[3] = target: Histone deacetylase 4 (Homo sapiens, UniProt P56524); test: Inhibition of recombinant human N-terminal GST-tagged/C-terminal His-tagged HDAC4 (627 to 1084 residues) expressed in baculovirus expression system using Boc-Lys(TFA)-AMC as substrate preincubated for 5 mins followed by substrate addition and measured after 30 mins by fluorescence assay
Sequence of Histone deacetylase 4 (P56524 whole entry, the tested form may be a part): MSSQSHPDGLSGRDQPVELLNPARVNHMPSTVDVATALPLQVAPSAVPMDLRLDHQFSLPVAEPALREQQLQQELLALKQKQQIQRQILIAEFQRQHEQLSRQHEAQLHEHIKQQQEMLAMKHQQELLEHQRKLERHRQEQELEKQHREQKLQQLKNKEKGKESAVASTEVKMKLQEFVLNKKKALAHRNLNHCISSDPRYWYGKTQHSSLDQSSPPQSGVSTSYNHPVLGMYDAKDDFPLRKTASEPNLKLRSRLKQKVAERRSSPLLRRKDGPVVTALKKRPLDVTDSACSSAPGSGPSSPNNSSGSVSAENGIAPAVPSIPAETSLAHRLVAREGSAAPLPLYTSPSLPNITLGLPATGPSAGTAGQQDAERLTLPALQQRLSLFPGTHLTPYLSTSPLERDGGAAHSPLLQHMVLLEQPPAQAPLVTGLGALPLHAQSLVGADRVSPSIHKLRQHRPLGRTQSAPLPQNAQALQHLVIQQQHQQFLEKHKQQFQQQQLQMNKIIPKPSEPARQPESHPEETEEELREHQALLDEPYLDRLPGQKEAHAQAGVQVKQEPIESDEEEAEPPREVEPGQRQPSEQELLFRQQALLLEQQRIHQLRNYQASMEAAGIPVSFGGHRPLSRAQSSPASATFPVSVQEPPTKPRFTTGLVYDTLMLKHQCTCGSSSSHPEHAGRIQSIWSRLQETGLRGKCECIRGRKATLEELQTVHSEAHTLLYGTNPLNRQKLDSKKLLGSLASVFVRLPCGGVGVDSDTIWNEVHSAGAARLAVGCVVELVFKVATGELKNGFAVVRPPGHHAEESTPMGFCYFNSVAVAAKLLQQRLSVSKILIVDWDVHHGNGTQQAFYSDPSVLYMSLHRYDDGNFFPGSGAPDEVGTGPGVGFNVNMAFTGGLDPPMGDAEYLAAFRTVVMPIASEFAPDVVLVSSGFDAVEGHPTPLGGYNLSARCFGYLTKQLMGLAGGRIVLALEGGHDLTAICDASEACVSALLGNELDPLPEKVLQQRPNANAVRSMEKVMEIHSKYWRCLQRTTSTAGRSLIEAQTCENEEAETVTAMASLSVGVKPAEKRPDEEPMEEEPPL

[4] = target: T1, Protein deacetylase HDAC6; test: Inhibition of recombinant human full-length N-terminal GST-tagged HDAC6 expressed in baculovirus infected Sf9 insect cells using Boc-Lys(Ac)-AMC as substrate preincubated for 5 mins followed by substrate addition and measured after 30 mins by fluorescence assay
[5] = test system: MDR1; test: Apparent permeability of compound in MDCK-MDR1 cells at 5 uM measured after 2 hrs by LC-MS/MS analysis; assay type: ADME, cell-based, Canis lupus familiaris; conditions: dog
How it was run: (§1)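 MDR1-MDCK monolayers grown to confluence on collagen-coated microporous membranes. Test article dosed at 5 µM apical (A-to-B) or basolateral (B-to-A) in HBSS with 10 mM HEPES, 15 mM glucose, pH 7.4; receiver buffer has 1% BSA. 37 °C, 5% CO2; donor and receiver sampled at 120 min, quantified by LC-MS/MS (ESI). Duplicate determinations; lucifer yellow flux checks monolayer integrity. Efflux ratio = Papp(B-A)/Papp(A-B).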

[6] = test system: MDR1; test: Efflux ratio of apparent permeability across basolateral to apical side over apical to basolateral side in MDCK-MDR1 cells at 5 uM measured after 2 hrs by LC-MS/MS analysis; assay type: ADME, cell-based, Canis lupus familiaris; conditions: dog; how it was run: as §1
[7] = target: T2, Histone deacetylase 7 (Homo sapiens, UniProt Q8WUI4); test: Inhibition of recombinant human N-terminal GST-tagged HDAC7 (518 to end residues) expressed in baculovirus infected Sf9 cells using fluorogenic HDAC 2A substrate preincubated for 5 mins followed by substrate addition and measured after 30 mins by fluorescence assay
T2 sequence (Q8WUI4 whole entry): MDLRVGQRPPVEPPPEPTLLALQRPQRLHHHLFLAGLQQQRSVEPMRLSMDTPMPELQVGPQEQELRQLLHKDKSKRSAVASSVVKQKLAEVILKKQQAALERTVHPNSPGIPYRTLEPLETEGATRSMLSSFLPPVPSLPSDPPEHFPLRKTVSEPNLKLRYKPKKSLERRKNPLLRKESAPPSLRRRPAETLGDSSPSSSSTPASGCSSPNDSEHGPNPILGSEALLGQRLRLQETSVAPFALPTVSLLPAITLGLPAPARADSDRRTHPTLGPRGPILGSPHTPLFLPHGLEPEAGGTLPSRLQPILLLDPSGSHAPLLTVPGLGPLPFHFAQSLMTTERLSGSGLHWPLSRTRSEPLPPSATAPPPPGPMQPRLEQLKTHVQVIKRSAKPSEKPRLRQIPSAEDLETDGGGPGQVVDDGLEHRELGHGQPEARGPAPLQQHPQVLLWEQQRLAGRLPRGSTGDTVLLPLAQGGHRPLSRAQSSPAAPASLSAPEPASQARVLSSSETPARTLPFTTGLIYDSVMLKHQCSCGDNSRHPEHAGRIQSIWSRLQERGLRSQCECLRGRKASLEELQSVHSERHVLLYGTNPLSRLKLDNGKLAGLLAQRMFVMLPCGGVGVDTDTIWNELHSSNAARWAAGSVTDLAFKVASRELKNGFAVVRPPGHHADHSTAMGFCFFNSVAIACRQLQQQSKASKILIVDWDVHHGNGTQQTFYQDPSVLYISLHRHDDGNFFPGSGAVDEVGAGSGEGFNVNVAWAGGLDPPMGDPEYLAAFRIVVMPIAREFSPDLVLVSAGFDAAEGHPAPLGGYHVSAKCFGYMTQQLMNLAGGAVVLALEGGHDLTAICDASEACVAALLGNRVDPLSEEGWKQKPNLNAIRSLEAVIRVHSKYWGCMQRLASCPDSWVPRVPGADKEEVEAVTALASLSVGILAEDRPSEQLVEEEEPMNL

Row | SMILES | pEC50 [1] | k el at 1 h, 1 µM [2] | pIC50 [3] | pIC50 [4] | Papp at 2 h, 5 µM [5] | efflux ratio at 2 h, 5 µM [6] | pIC50 [7]
1 | O=C(NO)c1ccc(Nc2c3ccccc3nc3ccccc23)cc1 | 5.10 | 0.00034 s⁻¹ | 5.65 | 7.60 | 2.72 ×10⁻⁶ cm/s |  | 
2 | O=C(NO)c1ccc(Nc2c3ccccc3nc3ccc(Br)cc23)cc1 | 5.10 | 0.000305 s⁻¹ | 5.11 | 7.59 | 4.57 ×10⁻⁶ cm/s | 7.42 | 5.04

— ChEMBL document CHEMBL4680220, “Synthesis and biological evaluation of acridine-based histone deacetylase inhibitors as multitarget agents against Alzheimer's disease” (Eur J Med Chem, 2020)
